Reference: ChEMBL document CHEMBL4130411, “Arylthiazole antibiotics targeting intracellular methicillin-resistant Staphylococcus aureus (MRSA) that interfere with bacterial cell wall synthesis” (Eur J Med Chem, 2017)
≈ marks a conversion by molar mass, not a printed value. Calls of active or inactive are those of the source. The rule behind the calls is not given here.

Experiments:
Staphylococcus aureus [1] = experiment: Antibacterial activity against methicillin-resistant Staphylococcus aureus NRS123 (USA400) infected in mouse J774 cells assessed as reduction in bacterial colony forming units at 16 ug/ml after 4 hrs; format: functional, organism-based
Summary of the method: (§1)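 J774 macrophages in DMEM + 10% FBS, 37 °C, 5% CO2, infected with USA400 at MOI ~100:1; after 1 h, gentamicin (50 µg/mL) wash; agent at 16 µg/mL in triplicate; at time point, gentamicin wash, lysis in 0.1% Triton X-100, serial dilution, TSA plating 18-22 h at 37 °C; % CFU/mL reduction versus untreated; t-test.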

[2] = Selectivity ratio of cytotoxicity against human HaCaT cells to MIC for methicillin-resistant Staphylococcus aureus USA300 NRS384; format: toxicity, cell-based
Staphylococcus aureus [3] = experiment: Bactericidal activity against methicillin-resistant Staphylococcus aureus USA200 NRS383 incubated for 20 hrs followed by replating on tryptic soy agar plates and further incubated for 18 hrs by broth microdilution assay; format: functional
[4] = Half life in human liver microsomes in presence of NADPH by LC-MS/MS analysis; format: ADME, microsome; conditions: microsomes
Summary of the method: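 Human liver microsomal protein was incubated in duplicate at 37 °C in 100 mM potassium phosphate, 2 mM NADPH, 3 mM MgCl2, pH 7.4. Samples were taken at 0, 10, 20, 40 and 60 min and stopped with ice-cold methanol containing an internal standard. Half-life was derived from depletion. CLint = ln(2)/(T1/2 × microsomal protein concentration).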

HaCaT = experiment: Cytotoxicity against human HaCaT cells assessed as reduction in cell viability up to 32 ug/ml after 2 hrs by MTS assay; format: cell-based
Summary of the method: (§2)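 Cells were HaCaT keratinocytes or J774 murine macrophages, grown in DMEM with 10% FBS at 37 °C, 5% CO2. They were exposed in triplicate to 8, 16, 32 and 64 µg/mL for 2 h, with DMSO-matched controls. MTS was then added for 4 h and absorbance read at 490 nm. Viability is expressed as % of DMSO-treated cells, mean ± SD.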

Staphylococcus aureus [5] = experiment: Bactericidal activity against methicillin-resistant Staphylococcus aureus NRS123 (USA400) assessed as time required for complete bacterial elimination by time-kill assay; format: functional
[6] = Half life in human liver microsomes in absence of NADPH by LC-MS/MS analysis; format: ADME, microsome
Summary of the method: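 Human liver microsomes were incubated in duplicate at 37 °C in 100 mM potassium phosphate with 3 mM MgCl2, pH 7.4, without NADPH to detect NADPH-free degradation. Aliquots were taken at 0, 10, 20, 40 and 60 min and quenched in ice-cold methanol containing an internal standard, then held at least 10 min at -20 °C before water was added. Half-life was taken from compound depletion.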

Bacillus subtilis [7] = experiment: Inhibition of cell wall biosynthesis in Bacillus subtilis assessed as induction of small bulges formation at 3.5 ug/ml incubated for 2 hrs in presence of osmotic stabilising agent MSM by FM-4-64 staining based assay; format: functional, organism-based
Summary of the method: (§3)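 B. subtilis grown in LB at 37 °C to OD600 ~0.2, then treated with or without the osmotic stabiliser MSM for 2 h; stained with FM 4-64 (1 µg/mL, membranes), DAPI (1 µg/mL, DNA) and SYTOX Green (1 µg/mL, lysis); imaged by deconvolution fluorescence microscopy.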

Staphylococcus aureus [8] = experiment: Selectivity ratio of MBC99.9 for methicillin-resistant Staphylococcus aureus USA300 NRS384 to MIC for methicillin-resistant Staphylococcus aureus USA300 NRS384; format: functional
Staphylococcus aureus [9] = experiment: Antibacterial activity against vancomycin-resistant Staphylococcus aureus isolate 4 after 20 hrs by broth microdilution assay; format: functional; conditions: isolate 4, 20 h
Staphylococcus aureus [10] = experiment: Antibacterial activity against vancomycin-resistant Staphylococcus aureus isolate 10 after 20 hrs by broth microdilution assay; format: functional; conditions: isolate 10, 20 h
Staphylococcus aureus [11] = experiment: Selectivity ratio of MBC99.9 for Staphylococcus aureus RN4220 NRS107 to MIC for Staphylococcus aureus RN4220 NRS107; format: functional
Staphylococcus aureus [12] = experiment: Bactericidal activity against methicillin-resistant Staphylococcus aureus USA300 NRS384 incubated for 20 hrs followed by replating on tryptic soy agar plates and further incubated for 18 hrs by broth microdilution assay; format: functional
Staphylococcus aureus [13] = experiment: Bactericidal activity against vancomycin-resistant Staphylococcus aureus isolate 10 incubated for 20 hrs followed by replating on tryptic soy agar plates and further incubated for 18 hrs by broth microdilution assay; format: functional
Summary of the method: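 From MIC wells without visible growth, an aliquot was spotted onto Tryptic soy agar and incubated at 37 °C for at least 18 h; MBC = lowest concentration inhibiting 99.9% of bacterial growth.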

Bacillus subtilis [14] = experiment: Inhibition of cell wall biosynthesis in Bacillus subtilis at 4 times MIC incubated for 2 hrs by SYTOX Green staining-based assay
Staphylococcus aureus [15] = experiment: Selectivity ratio of MBC99.9 for methicillin-resistant Staphylococcus aureus NRS123 (USA400) to MIC for methicillin-resistant Staphylococcus aureus NRS123 (USA400); format: functional
Staphylococcus aureus [16] = experiment: Inhibition of cell wall synthesis in Staphylococcus aureus RN4220 NRS107 assessed as UDP-N-acetylmuramyl pentapeptide formation at 10 times MIC incubated for 30 mins by HPLC-MS analysis; format: functional, organism-based
Staphylococcus aureus [17] = experiment: Antibacterial activity against methicillin-resistant Staphylococcus aureus USA300 NRS384 infected in Caenorhabditis elegans AU37 assessed as reduction in bacterial burden at 20 ug/ml after 18 hrs by microscopic analysis relative to vancomycin; format: functional
Staphylococcus aureus [18] = experiment: Bactericidal activity against vancomycin-resistant Staphylococcus aureus isolate 4 incubated for 20 hrs followed by replating on tryptic soy agar plates and further incubated for 18 hrs by broth microdilution assay; format: functional
Staphylococcus aureus [19] = experiment: Selectivity ratio of MBC99.9 for methicillin-resistant Staphylococcus aureus USA200 NRS383 to MIC for methicillin-resistant Staphylococcus aureus USA200 NRS383; format: functional
Staphylococcus aureus [20] = experiment: Bactericidal activity against methicillin-resistant Staphylococcus aureus NRS123 (USA400) incubated for 20 hrs followed by replating on tryptic soy agar plates and further incubated for 18 hrs by broth microdilution assay; format: functional
[21] = Selectivity ratio of cytotoxicity against human HaCaT cells to MIC for methicillin-resistant Staphylococcus aureus USA100 NRS382; format: toxicity, cell-based
[22] = Selectivity ratio of cytotoxicity against human HaCaT cells to MIC for methicillin-resistant Staphylococcus aureus USA200 NRS383; format: toxicity, cell-based
Staphylococcus aureus [23] = experiment: Potentiation of vancomycin-induced antibacterial activity against vancomycin-resistant Staphylococcus aureus isolate 10 assessed as vancomycin MIC after 20 to 22 hrs by broth microdilution assay (reference value: […]); format: functional
Staphylococcus aureus [24] = experiment: Antibacterial activity against methicillin-resistant Staphylococcus aureus NRS123 (USA400) infected in mouse J774 cells assessed as reduction in bacterial colony forming units at 16 ug/ml after 24 hrs relative to control; format: functional; design: scale not given: the % may be the effect or the level left; summary of the method: as §1
Staphylococcus aureus [25] = experiment: Bactericidal activity against Staphylococcus aureus RN4220 NRS107 incubated for 20 hrs followed by replating on tryptic soy agar plates and further incubated for 18 hrs by broth microdilution assay; format: functional
Bacillus subtilis [26] = experiment: Inhibition of cell wall biosynthesis in Bacillus subtilis assessed as induction of formation of misshapen cells at 3.5 ug/ml incubated for 2 hrs in presence of osmotic stabilising agent MSM by FM-4-64 staining based assay; format: functional, organism-based; summary of the method: as §3
Staphylococcus aureus [27] = experiment: Bactericidal activity against methicillin-resistant Staphylococcus aureus USA100 NRS382 incubated for 20 hrs followed by replating on tryptic soy agar plates and further incubated for 18 hrs by broth microdilution assay; format: functional
Staphylococcus aureus [28] = experiment: Antibacterial activity against methicillin-resistant Staphylococcus aureus USA300 NRS384 after 20 hrs by broth microdilution assay; format: functional; conditions: USA300 NRS384, 20 h
[29] = Selectivity ratio of cytotoxicity against human HaCaT cells to MIC for methicillin-resistant Staphylococcus aureus NRS123 (USA400); format: toxicity, cell-based
Staphylococcus aureus [30] = experiment: Selectivity ratio of MBC99.9 for methicillin-resistant Staphylococcus aureus USA100 NRS382 to MIC for methicillin-resistant Staphylococcus aureus USA100 NRS382; format: functional
[31] = Selectivity ratio of cytotoxicity against human HaCaT cells to MIC for Staphylococcus aureus RN4220 NRS107; format: toxicity, cell-based
Staphylococcus aureus [32] = experiment: Potentiation of vancomycin-induced antibacterial activity against vancomycin-resistant Staphylococcus aureus isolate 10 assessed as reduction in vancomycin MIC after 20 to 22 hrs by broth microdilution assay relative to vancomycin alone; format: functional
J774 = experiment: Cytotoxicity against mouse J774 cells assessed as reduction in cell viability up to 16 ug/ml after 2 hrs by MTS assay; format: cell-based; conditions: j774, 2 h; summary of the method: as §2
Staphylococcus aureus [33] = experiment: Antibacterial activity against methicillin-resistant Staphylococcus aureus USA300 NRS384 infected in Caenorhabditis elegans AU37 assessed as reduction in bacterial burden at 20 ug/ml after 18 hrs by microscopic analysis; format: functional; design: scale not given: the % may be the effect or the level left

Q: With `Cc1nc(-c2ccc3ccccc3c2)sc1-c1cnc(NC(=N)N)s1` as the compound, how does the Activity (Staphylococcus aureus [1]) read?
A: inactive

Q: And the selectivity ratio [2]?
A: 4 to 16

Q: And the MBC (Staphylococcus aureus [3])?
A: 2 µg/mL (≈ 5.47 µM)

Q: And the t1/2 [4]?
A: 134 min

Q: What about the Activity (HaCaT) of the same compound?
A: Non-Toxic

Q: And the Time (Staphylococcus aureus [5])?
A: <=4 hr

Q: And the t1/2 [6]?
A: > 240 min

Q: And the inhibition (Bacillus subtilis [7])?
A: Active

Q: And the selectivity ratio (Staphylococcus aureus [8])?
A: 1

Q: And the MIC (Staphylococcus aureus [9])?
A: 4 µg/mL (≈ 10.9 µM)

Q: And the MIC (Staphylococcus aureus [10])?
A: 4 µg/mL (≈ 10.9 µM)

Q: And the selectivity ratio (Staphylococcus aureus [11])?
A: 2

Q: And the MBC (Staphylococcus aureus [12])?
A: 4 µg/mL (≈ 10.9 µM)

Q: And the MBC (Staphylococcus aureus [13])?
A: 4 µg/mL (≈ 10.9 µM)

Q: And the inhibition (Bacillus subtilis [14])?
A: Active

Q: What about the selectivity ratio (Staphylococcus aureus [15]) of the same compound?
A: 2

Q: And the inhibition (Staphylococcus aureus [16])?
A: Active

Q: And the “fold change (FC)” value (Staphylococcus aureus [17])?
A: 3

Q: And the MBC (Staphylococcus aureus [18])?
A: 4 µg/mL (≈ 10.9 µM)

Q: What about the selectivity ratio (Staphylococcus aureus [19]) of the same compound?
A: 1

Q: And the MBC (Staphylococcus aureus [20])?
A: 4 µg/mL (≈ 10.9 µM)

Q: What about the selectivity ratio [21] of the same compound?
A: 4 to 16

Q: And the selectivity ratio [22]?
A: 4 to 16

Q: What about the MIC (Staphylococcus aureus [23]) of the same compound?
A: 1 µg/mL

Q: What about the Activity (Staphylococcus aureus [24]) of the same compound?
A: 81%

Q: What about the MBC (Staphylococcus aureus [25]) of the same compound?
A: 4 µg/mL (≈ 10.9 µM)

Q: What about the inhibition (Bacillus subtilis [26]) of the same compound?
A: Active

Q: And the MBC (Staphylococcus aureus [27])?
A: 2 µg/mL (≈ 5.47 µM)

Q: And the MIC (Staphylococcus aureus [28])?
A: 4 µg/mL (≈ 10.9 µM)

Q: What about the selectivity ratio [29] of the same compound?
A: 4 to 16

Q: And the selectivity ratio (Staphylococcus aureus [30])?
A: 2

Q: And the selectivity ratio [31]?
A: 4 to 16

Q: What about the “fold change (FC)” value (Staphylococcus aureus [32]) of the same compound?
A: 512

Q: What about the Activity (J774) of the same compound?
A: Non-Toxic

Q: What about the Activity (Staphylococcus aureus [33]) of the same compound?
A: 30%
